{
  "source": "PubChem BioAssay",
  "note": "Unmarked numbers belong to inactive results. Active and inactive are the calls of the source.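 How the source made its calls, unless noted: active means viability at or under a set limit in both replicates, limit being median viability minus 3 SD (cut at about 48% in these data, passing the limit was not always enough); inconclusive means at or under the limit in just one replicate; inactive means at or above the limit in both replicates.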",
  "data": [
    {"test": "HUVEC growth inhibition – cell-based, human, primary screen (AID 575;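 active means viability at or below 30% in both replicate assays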;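 further: 100% = median of untreated cell wells with 0.1% DMSO on each plate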)", "details": "HUVEC proliferation, CellTiter-Glo luminescence, 72 h; at 10 µM; stronger effect = lower value", "summary_of_the_method": "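Test system: primary human umbilical vein endothelial cells; medium: endothelial basal medium with 2% FBS plus growth supplements; dosing: 10 µM compound only; times: 72 h treatment at 37 °C; signal: CTG luminescence; read-out: % viability relative to median vehicle-well signal on each plate; control set: vehicle and MePR control wells; plate: 384-well, collagen-coated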", "units": {"viability": "%"}, "values": [
      {"smiles": "CCOC(=O)Nc1ccc2c(c1)N(C(=O)CN(CC)CC)c1ccccc1C=C2", "viability": 97.3},
      {"smiles": "O=C1C(Cl)=C(N2CCOCC2)C(=O)N1CCc1ccccc1", "viability": 89.3},
      {"smiles": "CCN(CCCNC(=O)CCNC(=O)Cn1ccc2ccccc2c1=O)c1ccccc1", "viability": 109},
      {"smiles": "O=C(Nc1cccc2ccccc12)N1CCOCC1", "viability": 85.9},
      {"smiles": "O=C1C(Cl)=C(N2CCCCC2)C(=O)N1c1ccccc1Cl", "viability": 89.7},
      {"smiles": "CCC1(c2ccc(F)cc2)NC(=O)N(CC(=O)c2ccc[nH]2)C1=O", "note": "(stereo not drawn)", "viability": 99.3},
      {"smiles": "Nn1c(SCC(=O)Nc2ccc(F)cc2)nnc1-c1cccnc1", "viability": 95.1},
      {"smiles": "CC1=C(C(N)=O)C(c2cccnc2)n2nc(SCc3ccccc3Cl)nc2N1", "note": "(stereo not drawn)", "viability": 87.6},
      {"smiles": "COc1cc2c(cc1OC)C(c1cccnc1)CC(=O)N2", "note": "(stereo not drawn)", "viability": 82.2},
      {"smiles": "CC(=O)c1cccc(NC(=O)c2ccc(NS(C)(=O)=O)cc2)c1", "viability": 97.7},
      {"smiles": "CCC(C)(C)n1nnnc1C(c1ccc(OC)c(OC)c1)N1CCN(c2ccc(F)cc2)CC1", "note": "(stereo not drawn)", "viability": 89.2},
      {"smiles": "Cc1cccc(C)c1NC(=O)CS(=O)CC(=O)NC1CCCc2ccccc21", "note": "(stereo not drawn)", "viability": 103},
      {"smiles": "COc1ccccc1-c1cn[nH]c(=S)n1", "viability": 100},
      {"smiles": "COc1ccc(S(=O)(=O)N2CCOCC2)cc1C(=O)Nc1cc(C)on1", "viability": 102},
      {"smiles": "Cc1cc(C(=O)OCCO)c(C#N)c(N)n1", "viability": 95.9},
      {"smiles": "CCOC(=O)c1nnc(-c2ccccc2)o1", "viability": 86.1},
      {"smiles": "COCC(=O)Nc1sc2c(c1C(=O)OC)C(C(=O)OC)CC2", "note": "(stereo not drawn)", "viability": 84.6},
      {"smiles": "Cc1oc(-c2ccc(Cl)cc2)nc1CS(=O)CC(=O)NCCCN(C)C1CCCCC1", "note": "(stereo not drawn)", "viability": 66.3},
      {"smiles": "Cn1c(=O)c(-c2ccccc2)nn2c3ccccc3nc12", "viability": 90.8},
      {"smiles": "CCN1CCN(c2ncnc3c2oc2nc(C)c4c(c23)CC(C)(C)OC4)CC1", "viability": 98.3},
      {"smiles": "CCn1c(=O)cc(SCC(=O)Nc2cccnc2)c2ccccc21", "viability": 56.5},
      {"smiles": "COCCCNS(=O)(=O)c1ccc2c(c1)CCN2C(C)=O", "viability": 102},
      {"smiles": "CCN(CC)S(=O)(=O)c1ccc(Cl)c(C(=O)OC)c1", "viability": 99}
    ]},
    {"test": "H69AR cell proliferation blockers – human, duplicate replicates, primary screen (AID 580);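 further: 100% = mean luminescence of untreated wells and 0% = no signal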", "details": "H69AR lung tumor cells viability, ATP luminescence, 72 h; at 10 µM; stronger effect = lower value", "values": [
      {"smiles": "O=C(NCCO)c1scc2c1OCCO2", "viability": "93.6%"},
      {"smiles": "CN(c1ccccc1)S(=O)(=O)c1ccc(C(=O)OCC(=O)NCc2ccco2)cc1", "viability": "74.4%"},
      {"smiles": "Clc1ccc(SCCn2ccnc2)cc1", "viability": "96.2%"},
      {"smiles": "CC(C)(CO)NC(=O)CCCOc1ccc(Cl)cc1Cl", "viability": "98.1%"},
      {"smiles": "Cc1ccccc1NC(=O)CSc1nc(N)c(C#N)c(-c2cccs2)c1C#N", "viability": "30.2% (active)"},
      {"smiles": "CCN(CC)C(=O)CSc1nc2ccc(NC(=O)CSc3nccn3C)cc2s1", "viability": "91%"},
      {"smiles": "Cc1cc(Oc2ccccc2)nc(-c2ccccc2)n1", "viability": "99.1%"},
      {"smiles": "COc1ccc(S(=O)(=O)CCC(=O)O)cc1", "viability": "106%"},
      {"smiles": "O=C(Nc1ccc(OC(=O)c2ccco2)cc1)c1ccco1", "viability": "85.3%"},
      {"smiles": "CCCc1nnc(SCC(=O)N2CCOCC2)n1Cc1ccco1", "viability": "96.9%"},
      {"smiles": "Cc1ccc(S(=O)(=O)N2CCC(C(=O)N3CCC[C@H]3C(=O)NCc3ccccc3)CC2)cc1", "viability": "90.8%"},
      {"smiles": "C=C(C)Cn1c(N2CCN(CC)CC2)nc2c1c(=O)[nH]c(=O)n2C", "viability": "85.7%"},
      {"smiles": "Cc1cc2oc(=O)cc(CN3CCN(Cc4ccc5c(c4)OCO5)CC3)c2cc1C", "viability": "80.6%"},
      {"smiles": "Cn1c(=O)c(C(=O)Nc2cccnc2)c(O)c2ccccc21", "viability": "88.4%"},
      {"smiles": "C=Cn1c(C(=O)O)cc(CC)c1-c1ccccc1", "viability": "106%"},
      {"smiles": "COc1ccccc1N1C(=O)CC(Sc2nc(C)cc(C)n2)C1=O", "note": "(stereo not drawn)", "viability": "83.4%"},
      {"smiles": "COc1cccc(NC(=O)NC2(C(F)(F)F)Oc3ccccc3O2)c1", "viability": "30.7% (active)"},
      {"smiles": "CCOC(=O)Nc1ccc2c(c1)N(C(=O)CN(CC)CC)c1ccccc1C=C2", "viability": "91.4%"},
      {"smiles": "O=C1C(Cl)=C(N2CCOCC2)C(=O)N1CCc1ccccc1", "viability": "71.3%"},
      {"smiles": "CCN(CCCNC(=O)CCNC(=O)Cn1ccc2ccccc2c1=O)c1ccccc1", "viability": "98.3%"},
      {"smiles": "O=C(Nc1cccc2ccccc12)N1CCOCC1", "viability": "90.5%"},
      {"smiles": "O=C1C(Cl)=C(N2CCCCC2)C(=O)N1c1ccccc1Cl", "viability": "81.8%"},
      {"smiles": "CCC1(c2ccc(F)cc2)NC(=O)N(CC(=O)c2ccc[nH]2)C1=O", "note": "(stereo not drawn)", "viability": "96.6%"},
      {"smiles": "Nn1c(SCC(=O)Nc2ccc(F)cc2)nnc1-c1cccnc1", "viability": "103%"},
      {"smiles": "CC1=C(C(N)=O)C(c2cccnc2)n2nc(SCc3ccccc3Cl)nc2N1", "note": "(stereo not drawn)", "viability": "98.7%"},
      {"smiles": "COc1cc2c(cc1OC)C(c1cccnc1)CC(=O)N2", "note": "(stereo not drawn)", "viability": "97.4%"},
      {"smiles": "CC(=O)c1cccc(NC(=O)c2ccc(NS(C)(=O)=O)cc2)c1", "viability": "83.6%"},
      {"smiles": "CCC(C)(C)n1nnnc1C(c1ccc(OC)c(OC)c1)N1CCN(c2ccc(F)cc2)CC1", "note": "(stereo not drawn)", "viability": "85.8%"},
      {"smiles": "Cc1cccc(C)c1NC(=O)CS(=O)CC(=O)NC1CCCc2ccccc21", "note": "(stereo not drawn)", "viability": "88.7%"},
      {"smiles": "COc1ccccc1-c1cn[nH]c(=S)n1", "viability": "96.1%"},
      {"smiles": "COc1ccc(S(=O)(=O)N2CCOCC2)cc1C(=O)Nc1cc(C)on1", "viability": "93.9%"},
      {"smiles": "Cc1cc(C(=O)OCCO)c(C#N)c(N)n1", "viability": "92.1%"},
      {"smiles": "CCOC(=O)c1nnc(-c2ccccc2)o1", "viability": "88.1%"},
      {"smiles": "COCC(=O)Nc1sc2c(c1C(=O)OC)C(C(=O)OC)CC2", "note": "(stereo not drawn)", "viability": "101%"},
      {"smiles": "Cc1oc(-c2ccc(Cl)cc2)nc1CS(=O)CC(=O)NCCCN(C)C1CCCCC1", "note": "(stereo not drawn)", "viability": "87.1%"},
      {"smiles": "Cn1c(=O)c(-c2ccccc2)nn2c3ccccc3nc12", "viability": "90.8%"},
      {"smiles": "CCN1CCN(c2ncnc3c2oc2nc(C)c4c(c23)CC(C)(C)OC4)CC1", "viability": "97%"},
      {"smiles": "CCn1c(=O)cc(SCC(=O)Nc2cccnc2)c2ccccc21", "viability": "104%"},
      {"smiles": "COCCCNS(=O)(=O)c1ccc2c(c1)CCN2C(C)=O", "viability": "87.1%"},
      {"smiles": "CCN(CC)S(=O)(=O)c1ccc(Cl)c(C(=O)OC)c1", "viability": "95.7%"}
    ]}
  ]
}
